Screening data (PubChem BioAssay)
EP2 mod = modulators of human EP2 prostaglandin E2 receptor | P43116 | EP2-expressing cells, cAMP HTRF FRET, PGE2 co-stimulation | induction, % at 25 µM | actives 0.83% (n = 260,000) | AID 940;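 active means compounds whose cAMP rise, as percent of the full-agonist control response, exceeds 60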;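 further: rat C6 glioma line stably carrying human EP2 under a CMV promoter; the protocol text gives 20 µM as final concentration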
RBBP9 inhibitor = blocks human serine hydrolase RBBP9 | actives 0.2% (n = 220,000) | recombinant RBBP9, FP-Rh probe fluorescence polarization | AID 1515 | inhibition, % at 7.94 µM;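 active means inhibition above the campaign mean of all tested compounds plus 3 SD, cut at about 14% in these data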
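system = RBBP9 protein | input = RBBP9 at 2.5 µM in dispensed solution, before mixing | measured by = fluorescence polarization (mP), excitation 525 nm, emission 598 nm | incubation = enzyme-compound preincubation 30 min, then probe labeling 45 min, 25 °C | buffer or medium = Tris-NaCl-Pluronic buffer, pH 8.0 | compound = single dose 7.94 µM | also added = FP-Rh probe, 375 nM dispensing solution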
ABCG2 inh = blocks JC-1 efflux by human ABCG2 transporter. Q9UNQ0. IgMXP3 cells, flow cytometry. inhibition, % at 6.6 µM. actives 0.1% (n = 190,000). AID 1325;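 active means inhibition above 80%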
Target sequence (Q9UNQ0 whole entry, looked up): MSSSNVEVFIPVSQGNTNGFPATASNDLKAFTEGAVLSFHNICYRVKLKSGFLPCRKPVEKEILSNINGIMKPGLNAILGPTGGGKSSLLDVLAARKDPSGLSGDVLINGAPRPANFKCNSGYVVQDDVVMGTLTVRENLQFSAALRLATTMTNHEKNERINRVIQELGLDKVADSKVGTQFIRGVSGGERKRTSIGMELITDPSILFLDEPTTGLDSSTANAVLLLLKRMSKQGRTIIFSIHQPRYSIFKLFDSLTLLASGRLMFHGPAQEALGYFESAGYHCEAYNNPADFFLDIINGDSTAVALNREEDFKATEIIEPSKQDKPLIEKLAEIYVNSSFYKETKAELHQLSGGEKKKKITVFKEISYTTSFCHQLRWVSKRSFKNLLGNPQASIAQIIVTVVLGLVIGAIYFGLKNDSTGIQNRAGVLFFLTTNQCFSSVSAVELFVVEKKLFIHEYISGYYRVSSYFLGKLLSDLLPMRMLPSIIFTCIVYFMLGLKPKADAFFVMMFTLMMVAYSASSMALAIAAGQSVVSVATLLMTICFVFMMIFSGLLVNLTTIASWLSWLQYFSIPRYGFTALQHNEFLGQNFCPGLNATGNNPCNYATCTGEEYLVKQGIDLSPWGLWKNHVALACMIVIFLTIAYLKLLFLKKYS
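Test system: IgMXP3 cells (ABCG2) mixed with DDAO far-red-labelled CCRF-Adr cells (ABCB1). Reagent: JC-1 transporter substrate. Compound dosing: single test compound dose, 6.6 µM final. Times: 10 min compound exposure, 25 °C. Detection: flow cytometry of retained JC-1 fluorescence. Read-out basis: efflux inhibition in percent versus controls. Controls: nicardipine and DMSO wells.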
ABCB1 block = inhibitors of human ABCB1 transporter, ABCG2 counter-screen; CCRF-Adr cells, JC-1 efflux, flow cytometry; inhibition, % at 6.6 µM; actives 0.067% (n = 190,000); AID 1326; in the data active means inhibition above about 40%;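 further: higher value means more JC-1 retained so stronger ABCB1 efflux block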
PGE2 EP2 inh = inhibitors of human EP2 prostaglandin E2 receptor. P43116. C6 glioma cells expressing human EP2, cAMP TR-FRET; cells stimulated with saturating PGE2. inhibition, % at 25 µM. actives 0.52% (n = 260,000). AID 1422;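 active means percent inhibition above 40 after rounding to a whole number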;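 further: rat C6 glioma host cells with rolipram phosphodiesterase inhibitor present; the protocol text gives 20 µM as final concentration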
EP2 confirm = human EP2 receptor cAMP induction, negative in counter-screens; shares compounds with EP2 mod; C6 glioma EP2 cells, cAMP HTRF induction; plus low (about EC15) PGE2 agonist; calls only at 20 µM (by protocol); actives 47% (n = 1,300); AID 1080;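 active means cAMP induction above 50% in the main assay while under 30% in all four parallel counter assays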;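 further: rat C6 glioma cells stably expressing human EP2 receptor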
A number is an active result; . = inactive; / = not tested or not shown; + = active, no number; ! = a repeat was not active. Only some compounds are listed: those with a hit (about 1.5% of all), similar ones and a draw of the others.

SMILES	EP2 mod	RBBP9 inhibitor	ABCG2 inh	ABCB1 block	PGE2 EP2 inh	others
COCCn1nnnc1CN1C2CCCC1CC(NC(=O)C1CCCCC1)C2 (configuration not stated)	.	/	/	/	.
CN1CCN(CC(=O)Nc2ccccc2Sc2ccccc2)CC1	.	.	.	.	.
O=c1c2c(nc3n1CCCCC3)-c1ccccc1CC21CCCCC1	66	.	.	.	.	EP2 confirm=+
CCOc1nc(CC(C)C)c2c(c1C#N)CC(C)(C)OC2	62	.	/	/	.
CCN(CC)c1ncc(CN2CCc3sccc3C2C)s1 (configuration not stated)	.	/	/	/	.
CCOC(=O)c1c(NC(=O)c2cccs2)sc2c1CCC2	/	/	/	/	76
O=C(CN1CCOCC1)Nc1ccccc1C(=O)O	.	.	.	.	126!
Cc1ccc(C2CC2c2n[nH]c(=S)n2-c2ccc(Cl)cc2)cc1 (configuration not stated)	.	.	.	.	.	EP2 confirm=.
Cn1c(=O)c2[nH]c(CCCCC(=O)O)nc2n(C)c1=O	.	/	/	/	.
NC(=O)c1ccc[n+]([C@@H]2O[C@H](COP(=O)([O-])OP(=O)(O)OC[C@H]3O[C@@H](n4cnc5c(N)ncnc54)[C@H](OP(=O)(O)O)[C@@H]3O)[C@@H](O)[C@H]2O)c1	71	/	/	/	.
Oc1ccccc1-c1nc(N2CCCC2)c2ccccc2n1	75	.	.	.	.	EP2 confirm=.
O=C(c1ccccc1)c1ccccc1NC(=O)C1CCCN1Cc1ccccc1 (configuration not stated)	73	.	/	/	.
CC(=O)c1cccc(NC(=O)CSc2nc3cc4c(cc3cc2C)CCC4)c1	.	/	/	/	.
COc1cc(C2Oc3cc(C4Oc5cc(O)cc(O)c5C(=O)C4O)ccc3OC2CO)ccc1O (configuration not stated)	80	.	.	.	.	EP2 confirm=.
CC(C)(C)c1ccc2c(c1)N(CC(=O)NC1CCCOC1)C(=O)CO2 (configuration not stated)	.	/	/	/	.
CC(C)Oc1nc(-c2ccccc2O)nc2ccccc12	80	.	.	.	.	EP2 confirm=+
CCc1cc2ccc(OC)cc2nc1SCC(=O)NNC(=O)c1ccc(OC)cc1	62	/	/	/	.
CCN1CCCC1CN(Cc1cc2ccc(C)cc2[nH]c1=O)C(=S)Nc1cccc(C)c1 (configuration not stated)	.	/	/	/	.
Cc1cc(O)cc(C)c1Cl	.	/	/	/	.
COc1ccc2c(c1OC)C(=O)O[C@H]2[C@H]1c2c(cc3c(c2OC)OCO3)CCN1C	68	/	/	/	.
COCCCNC(=O)c1c(NC(=O)c2ccc(C)cc2)sc2c1CCCC2	.	/	/	/	.
NC(=O)c1c(C(F)(F)F)cc(-c2ccccc2)nc1NCCO	.	.	.	.	.
Nc1nc(-c2ccc3ccccc3c2)cs1	.	.	.	.	.
CCOC(=O)CCCCCCCCCCCCC1C=CCC1 (configuration not stated)	.	/	/	/	.	EP2 confirm=+
COc1ccccc1CN(Cc1cc2cccc(C)c2[nH]c1=O)C(c1nnnn1C(C)(C)C)C(C)C (configuration not stated)	88	/	/	/	.
SMILES	EP2 mod	RBBP9 inhibitor	ABCG2 inh	ABCB1 block	PGE2 EP2 inh	others
COc1ccc(-c2nnc3sc(COc4ccccc4)nn23)cc1	.	.	.	.	.
Cn1c(=S)n(/N=C/c2ccc3c(c2)OCO3)c2ccccc21	64	.	.	.	.
CC(C)c1ccc2c(c1)CC[C@@H]1[C@](C)(CN)CCC[C@@]21C	.	/	/	/	90
O=C(Nc1c(F)cccc1F)c1cccs1	.	/	/	/	.
O=C(O)COc1ccc(/C=C/c2ccc3cccc([N+](=O)[O-])c3n2)cc1	89	.	.	.	.	EP2 confirm=+
c1cncc(-c2nc(N3CCCCCC3)c3ccccc3n2)c1	74	.	.	.	/	EP2 confirm=+
COc1ccccc1C(=O)Nc1nc2ccc(F)cc2s1	.	/	/	/	.
N#Cc1cc2cc3c(cc2nc1SCC(=O)NCCc1ccccc1)OCCO3	73	/	/	/	.
O=C(CN1CCCCCCC1)Nc1ccc(Cl)cc1Cl	66	.	.	.	.	EP2 confirm=.
CS(=O)(=O)c1cncnc1C1CCCN(C(=O)C2(c3ccccc3)CC2)C1 (configuration not stated)	.	/	/	/	.
Nc1ccc2nc(-c3ccccc3)[nH]c2c1	.	.	.	.	.
CC1CCN(c2nc(-c3ccccc3O)nc3ccccc23)CC1	.	.	.	.	.
CCOc1ccccc1NC(=O)CSc1nc2cc(OC)ccc2cc1CC	.	/	/	/	.
COc1ccc2c(c1)S/C(=C\C(=O)c1ccncc1)N2C	.	.	/	/	.
CSC1=NSC2=NC(=O)/C(=C/c3coc4ccccc4c3=O)C(=N)N12	.	.	+	.	.
O=S(=O)(c1ccc(-n2cnnn2)cc1)N(C1CCCCC1)C1CCCCC1	64	.	.	.	.
c1ccc(CCc2ccccc2-c2nc(-c3ccccn3)no2)cc1	101	.	.	.	.	EP2 confirm=+
Cc1nn(Cc2c(Cl)cccc2Cl)c(C)c1C(=O)NCc1ccc(C)n1C	75	.	.	.	.	EP2 confirm=.
CC1CCN(c2nc3c(c(=O)n(C)c(=O)n3C)n2CCSc2nc3ccccc3s2)CC1	61	.	.	.	.
O=C1C=CC(=O)c2c(O)c(Cl)c(Cl)c(O)c21	.	/	/	/	129
CCc1ccccc1NC(=S)N(Cc1ccco1)Cc1cc2ccc(C)cc2[nH]c1=O	.	/	/	/	.
c1ccc(CCc2ccccc2-c2nc(-c3cccnc3)no2)cc1	82	.	.	.	.	EP2 confirm=+
COc1c(Cl)cc(Cl)cc1C(=O)n1nc(C)cc1C	74	.	.	.	.	EP2 confirm=.
Cc1ccccc1-c1n[nH]c(=S)o1	.	.	.	.	.
c1ccc(Cn2nc(-c3ccccc3)nc2-c2ccccc2)cc1	.	.	.	.	.
SMILES	EP2 mod	RBBP9 inhibitor	ABCG2 inh	ABCB1 block	PGE2 EP2 inh	others
CCCCCCCCCCCCCCCC[n+]1ccc(C(N)=O)cc1	.	.	.	.	.
OC(Cc1ccccc1)(Cc1ccccc1)c1ccccc1	.	/	/	/	.	EP2 confirm=.
O=C1[C@H]2[C@@H]3c4ccccc4[C@H]([C@H]2C(=O)N1c1ccc(OCc2ccccc2)cc1)[n+]1ccccc13	.	/	/	/	42
S=c1[nH]nc(CSc2nc3ccccc3s2)n1Cc1ccccc1	.	.	.	.	.	EP2 confirm=.
Cc1ccc(S(=O)(=O)NCC(=O)N(c2ccccc2)C(C(=O)NCc2ccccc2)c2ccco2)cc1 (configuration not stated)	68	.	.	.	.	EP2 confirm=.
CC(C)c1ccc(NC(=O)CN(c2ccc3c(c2)OCO3)S(C)(=O)=O)cc1	.	/	/	/	.
Cc1ccc(-n2nc3c(c2NC(=O)c2ccc(Br)o2)CSC3)c(C)c1	.	.	.	.	.	EP2 confirm=.
COc1ccc(C)cc1NC(=O)COc1ccc2c3c(c(=O)oc2c1C)CCC3	.	/	/	/	.
